Drawing on ChEMBL document CHEMBL4138058, “Design and synthesis of novel selective estrogen receptor degradation inducers based on the diphenylheptane skeleton” (Medchemcomm, 2017), this text covers Activity and IC50 for one molecule.

Data set [1] has as its target T1, Aryl hydrocarbon receptor (Homo sapiens, UniProt P35869).
T1 sequence (P35869 whole entry): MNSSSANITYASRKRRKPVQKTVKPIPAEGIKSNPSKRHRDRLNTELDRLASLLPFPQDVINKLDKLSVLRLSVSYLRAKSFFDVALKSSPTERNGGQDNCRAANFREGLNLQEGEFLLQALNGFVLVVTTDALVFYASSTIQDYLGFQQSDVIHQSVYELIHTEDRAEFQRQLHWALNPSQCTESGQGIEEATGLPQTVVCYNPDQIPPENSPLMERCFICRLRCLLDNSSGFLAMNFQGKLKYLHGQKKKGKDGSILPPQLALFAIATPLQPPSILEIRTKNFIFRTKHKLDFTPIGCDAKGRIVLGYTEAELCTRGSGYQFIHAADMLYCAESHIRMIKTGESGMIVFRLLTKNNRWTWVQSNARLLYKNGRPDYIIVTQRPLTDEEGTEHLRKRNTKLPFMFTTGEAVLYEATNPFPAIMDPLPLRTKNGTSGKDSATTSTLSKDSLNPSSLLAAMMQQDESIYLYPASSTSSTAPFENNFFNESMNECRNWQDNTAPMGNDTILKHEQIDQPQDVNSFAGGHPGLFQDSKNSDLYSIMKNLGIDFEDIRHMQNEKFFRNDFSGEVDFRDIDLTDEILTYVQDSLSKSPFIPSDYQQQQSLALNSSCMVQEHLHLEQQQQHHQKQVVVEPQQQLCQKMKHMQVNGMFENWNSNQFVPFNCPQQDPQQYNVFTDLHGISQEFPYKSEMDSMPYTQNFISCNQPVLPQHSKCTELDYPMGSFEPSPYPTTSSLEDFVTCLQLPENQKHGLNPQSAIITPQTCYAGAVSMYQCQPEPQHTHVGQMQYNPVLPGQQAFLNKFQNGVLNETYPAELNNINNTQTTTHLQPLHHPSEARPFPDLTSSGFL
Put plainly: Downregulation of AhR expression in human MCF7 cells at 10 uM after 6 hrs by Western blot method relative to lamin B. In kind it is cell-based. The note with it: mcf7, 6 h. In outline:
(§1)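 MCF-7 cells kept in DMEM with 10% FBS, kanamycin and 10 μg/mL insulin, then exposed to compounds for 6 h. Lysates made in SDS buffer (0.1 M Tris-HCl pH 8.0, 10% glycerol, 1% SDS), boiled, BCA-normalized and run on SDS-PAGE. Blots probed with anti-ERα, AR, AhR or VDR and β-actin or lamin B. Chemiluminescence quantified as target/loading-protein ratio; means ± S.E., n=3.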
In general terms: In western blotting, separated proteins are transferred to a membrane and probed.

In data set [2] the target is T2, Estrogen receptor (Homo sapiens) (UniProt P03372).
T2 sequence (whole entry): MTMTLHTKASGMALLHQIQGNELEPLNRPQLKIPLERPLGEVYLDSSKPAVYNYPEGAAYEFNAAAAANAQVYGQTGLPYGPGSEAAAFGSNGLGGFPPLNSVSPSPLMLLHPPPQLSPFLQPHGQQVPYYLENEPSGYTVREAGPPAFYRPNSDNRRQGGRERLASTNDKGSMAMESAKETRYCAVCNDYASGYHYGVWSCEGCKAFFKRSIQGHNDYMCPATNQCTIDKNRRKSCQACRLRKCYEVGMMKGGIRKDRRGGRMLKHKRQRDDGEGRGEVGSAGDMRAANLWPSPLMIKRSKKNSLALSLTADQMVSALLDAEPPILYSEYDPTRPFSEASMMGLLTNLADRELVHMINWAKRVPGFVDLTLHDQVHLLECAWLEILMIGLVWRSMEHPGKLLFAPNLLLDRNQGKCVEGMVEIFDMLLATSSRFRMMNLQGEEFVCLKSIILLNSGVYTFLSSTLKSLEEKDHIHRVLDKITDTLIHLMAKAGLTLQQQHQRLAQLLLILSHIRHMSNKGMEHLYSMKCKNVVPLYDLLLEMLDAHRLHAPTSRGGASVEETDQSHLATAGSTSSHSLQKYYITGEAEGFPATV
As to the kind of experiment: Downregulation of ERalpha expression in human MCF7 cells at 3 uM after 6 hrs in presence of proteasome inhibitor MG132 by Western blot method relative to lamin B. In kind it is cell-based. The gist of the method:
as §1

For data set [3], the target named is T3, Androgen receptor (Homo sapiens) (UniProt P10275).
T3 sequence (whole entry): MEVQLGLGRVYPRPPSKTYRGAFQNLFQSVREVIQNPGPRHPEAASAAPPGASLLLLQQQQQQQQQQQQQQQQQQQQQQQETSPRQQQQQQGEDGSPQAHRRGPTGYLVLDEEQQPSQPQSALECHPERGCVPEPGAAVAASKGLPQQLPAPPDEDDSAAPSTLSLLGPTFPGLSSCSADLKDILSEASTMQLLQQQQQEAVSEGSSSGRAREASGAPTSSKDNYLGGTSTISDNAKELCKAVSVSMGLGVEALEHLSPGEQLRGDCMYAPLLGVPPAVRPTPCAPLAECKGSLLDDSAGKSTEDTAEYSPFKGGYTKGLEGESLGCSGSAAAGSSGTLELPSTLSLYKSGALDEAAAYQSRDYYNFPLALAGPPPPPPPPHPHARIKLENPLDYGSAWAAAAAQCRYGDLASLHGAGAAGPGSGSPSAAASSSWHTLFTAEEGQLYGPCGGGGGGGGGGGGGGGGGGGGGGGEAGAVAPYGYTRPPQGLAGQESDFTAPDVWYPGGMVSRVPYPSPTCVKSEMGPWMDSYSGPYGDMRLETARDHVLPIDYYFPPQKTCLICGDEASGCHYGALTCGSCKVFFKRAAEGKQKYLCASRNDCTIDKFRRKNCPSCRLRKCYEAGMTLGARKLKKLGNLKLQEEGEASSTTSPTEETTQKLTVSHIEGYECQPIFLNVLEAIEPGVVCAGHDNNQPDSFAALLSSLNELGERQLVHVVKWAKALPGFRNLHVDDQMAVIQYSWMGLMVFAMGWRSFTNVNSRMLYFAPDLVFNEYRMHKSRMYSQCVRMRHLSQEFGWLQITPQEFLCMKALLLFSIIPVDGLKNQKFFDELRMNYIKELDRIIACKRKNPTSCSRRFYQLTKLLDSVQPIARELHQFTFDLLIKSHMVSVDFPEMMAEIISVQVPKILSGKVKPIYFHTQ
Put plainly: Downregulation of androgen receptor expression in human MCF7 cells at 3 uM after 6 hrs by Western blot method relative to lamin B. Type of data set: cell-based. The gist of the method:
as §1

Another data set concerns the target T4, Estrogen receptor (Homo sapiens, UniProt P03372).
T4 sequence (P03372 whole entry): T2 sequence (whole entry)
As to the kind of experiment: Displacement of Fluormone ES2 Green from full-length untagged human ERalpha expressed in insect cells after 2 hrs by fluorescence polarization assay. (Fluorescence polarisation rises when a labelled molecule tumbles more slowly, as on binding a larger partner.)

The target in data set [4] is T1, Aryl hydrocarbon receptor. As to the kind of experiment: Downregulation of AhR expression in human MCF7 cells at 3 uM after 6 hrs by Western blot method relative to lamin B. Type of data set: cell-based. The note with it: mcf7, 6 h. In outline: as §1

The term IC50 denotes the concentration that inhibits the measured activity by half. A high value points to weaker potency. In the case of `CCCCCCCCCCNCCOc1ccc(C(CCC)(CCC)c2ccc(O)c(C)c2)cc1C`, the Activity in data set [1] was found to be 81%; in data set [2], 101%; in data set [3], 106%; in data set [4] it was 80%. The molecule also came in with a concentration for half-maximal inhibition (IC50) on Estrogen receptor of 4.9 nM.
